The target in test [1] is T1, Serine/threonine-protein kinase BRSK2 (Homo sapiens) (UniProt Q8IWQ3).
T1 sequence (whole entry): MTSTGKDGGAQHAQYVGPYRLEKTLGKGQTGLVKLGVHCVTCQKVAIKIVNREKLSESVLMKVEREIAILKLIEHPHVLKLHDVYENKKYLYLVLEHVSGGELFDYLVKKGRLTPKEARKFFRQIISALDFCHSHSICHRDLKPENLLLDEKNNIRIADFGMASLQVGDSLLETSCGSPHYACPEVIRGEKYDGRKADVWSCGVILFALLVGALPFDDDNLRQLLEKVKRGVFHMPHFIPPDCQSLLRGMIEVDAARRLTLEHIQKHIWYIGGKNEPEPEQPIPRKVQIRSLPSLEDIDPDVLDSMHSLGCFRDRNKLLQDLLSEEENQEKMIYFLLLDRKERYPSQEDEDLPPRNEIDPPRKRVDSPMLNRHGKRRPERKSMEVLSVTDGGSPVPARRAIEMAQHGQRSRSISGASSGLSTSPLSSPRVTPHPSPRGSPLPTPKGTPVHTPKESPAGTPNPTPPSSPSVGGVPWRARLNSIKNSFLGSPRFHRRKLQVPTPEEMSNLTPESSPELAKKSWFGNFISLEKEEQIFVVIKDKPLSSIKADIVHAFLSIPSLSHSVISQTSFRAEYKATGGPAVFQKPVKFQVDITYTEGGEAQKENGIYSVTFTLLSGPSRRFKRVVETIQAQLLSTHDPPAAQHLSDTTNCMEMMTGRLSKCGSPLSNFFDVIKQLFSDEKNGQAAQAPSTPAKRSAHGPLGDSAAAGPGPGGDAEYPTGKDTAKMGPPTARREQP
The test can be described thus: Inhibition of human recombinant BRSK2 at 40 nM in presence of ATP by radiometric assay relative to control. Put shortly:
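Recombinant human kinase panel (327 kinases) run as radiometric activity assays, each kinase in duplicate at one compound concentration. Activity remaining expressed relative to vehicle control; percent inhibition taken as 100% minus % activity remaining.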

Test [2] deals with T2, cGMP-dependent protein kinase 1 (Homo sapiens) (UniProt Q13976).
T2 sequence (whole entry): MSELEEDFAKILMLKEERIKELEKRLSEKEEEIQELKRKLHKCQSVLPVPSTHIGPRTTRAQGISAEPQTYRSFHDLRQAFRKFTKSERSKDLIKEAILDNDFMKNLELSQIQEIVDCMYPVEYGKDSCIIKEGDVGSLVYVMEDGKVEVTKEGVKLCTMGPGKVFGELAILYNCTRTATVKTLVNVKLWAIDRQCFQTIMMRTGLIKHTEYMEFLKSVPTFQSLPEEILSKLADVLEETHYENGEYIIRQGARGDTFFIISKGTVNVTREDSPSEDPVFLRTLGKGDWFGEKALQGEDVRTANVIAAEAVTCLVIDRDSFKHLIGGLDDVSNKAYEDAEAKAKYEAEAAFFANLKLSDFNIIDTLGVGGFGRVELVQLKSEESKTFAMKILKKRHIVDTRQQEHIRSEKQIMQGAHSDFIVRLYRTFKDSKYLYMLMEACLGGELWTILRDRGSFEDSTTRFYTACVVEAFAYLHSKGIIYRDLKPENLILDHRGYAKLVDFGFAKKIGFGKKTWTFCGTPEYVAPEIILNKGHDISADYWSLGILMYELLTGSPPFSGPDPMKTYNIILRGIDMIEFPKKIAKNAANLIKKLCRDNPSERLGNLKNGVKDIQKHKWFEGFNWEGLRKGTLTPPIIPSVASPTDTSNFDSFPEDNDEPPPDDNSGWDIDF
The test can be described thus: Inhibition of human recombinant PKG1 at 40 nM in presence of ATP by radiometric assay relative to control.

In test [3] the target is Epithelial discoidin domain-containing receptor 1 (Homo sapiens) (UniProt Q08345). Nature of the test: Inhibition of human recombinant DDR1 at 500 nM related to control ULK1.
Epithelial discoidin domain-containing receptor 1 (Homo sapiens), sequence (Q08345 whole entry, the tested form may be a part): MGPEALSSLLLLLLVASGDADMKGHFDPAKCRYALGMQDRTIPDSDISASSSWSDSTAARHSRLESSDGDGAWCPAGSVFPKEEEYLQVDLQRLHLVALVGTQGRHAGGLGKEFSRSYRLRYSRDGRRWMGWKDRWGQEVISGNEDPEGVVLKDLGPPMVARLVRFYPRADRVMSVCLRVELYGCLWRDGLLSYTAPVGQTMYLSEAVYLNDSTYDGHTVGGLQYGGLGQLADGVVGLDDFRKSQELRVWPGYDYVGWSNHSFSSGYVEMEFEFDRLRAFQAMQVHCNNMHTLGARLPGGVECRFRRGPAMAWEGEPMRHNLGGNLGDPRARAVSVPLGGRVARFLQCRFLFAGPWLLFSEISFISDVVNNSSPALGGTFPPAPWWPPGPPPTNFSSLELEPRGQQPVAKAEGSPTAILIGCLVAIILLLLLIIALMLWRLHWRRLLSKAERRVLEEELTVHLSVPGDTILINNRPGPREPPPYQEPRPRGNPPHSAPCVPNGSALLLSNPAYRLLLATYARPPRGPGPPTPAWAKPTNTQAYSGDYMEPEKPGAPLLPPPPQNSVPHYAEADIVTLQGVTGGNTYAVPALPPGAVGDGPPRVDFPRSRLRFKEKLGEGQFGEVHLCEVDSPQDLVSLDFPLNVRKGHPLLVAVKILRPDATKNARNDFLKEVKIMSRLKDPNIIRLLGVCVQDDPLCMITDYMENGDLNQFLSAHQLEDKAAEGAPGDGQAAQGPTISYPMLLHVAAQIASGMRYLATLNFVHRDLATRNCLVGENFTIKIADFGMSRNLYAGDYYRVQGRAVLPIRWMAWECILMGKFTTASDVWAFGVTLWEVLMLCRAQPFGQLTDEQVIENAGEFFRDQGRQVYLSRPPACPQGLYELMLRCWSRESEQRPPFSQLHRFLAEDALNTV
The target of test [4] is Cell division cycle 7-related protein kinase (Homo sapiens) (UniProt O00311). Nature of the test: Inhibition of human recombinant CDC7 at 500 nM in presence of ATP by radiometric assay relative to control.
Cell division cycle 7-related protein kinase (Homo sapiens), sequence (O00311 whole entry, looked up): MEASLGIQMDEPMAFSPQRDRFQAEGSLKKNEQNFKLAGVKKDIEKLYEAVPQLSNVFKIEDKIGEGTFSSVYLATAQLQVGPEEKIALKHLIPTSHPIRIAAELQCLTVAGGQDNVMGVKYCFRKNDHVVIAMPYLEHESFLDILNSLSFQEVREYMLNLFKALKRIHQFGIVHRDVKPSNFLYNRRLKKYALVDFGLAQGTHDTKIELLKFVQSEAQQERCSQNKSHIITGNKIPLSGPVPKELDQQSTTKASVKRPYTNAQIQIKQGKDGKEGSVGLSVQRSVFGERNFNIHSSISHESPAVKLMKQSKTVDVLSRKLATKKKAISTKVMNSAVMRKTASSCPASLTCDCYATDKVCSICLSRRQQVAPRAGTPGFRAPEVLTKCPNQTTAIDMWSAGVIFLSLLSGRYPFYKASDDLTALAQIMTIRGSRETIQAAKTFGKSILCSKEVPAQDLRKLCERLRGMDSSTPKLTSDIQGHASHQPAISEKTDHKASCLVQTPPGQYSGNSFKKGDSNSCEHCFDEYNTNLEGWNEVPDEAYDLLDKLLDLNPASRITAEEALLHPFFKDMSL
Test [5] concerns the target T3, Dual specificity tyrosine-phosphorylation-regulated kinase 2 (Homo sapiens) (UniProt Q92630).
T3 sequence (whole entry): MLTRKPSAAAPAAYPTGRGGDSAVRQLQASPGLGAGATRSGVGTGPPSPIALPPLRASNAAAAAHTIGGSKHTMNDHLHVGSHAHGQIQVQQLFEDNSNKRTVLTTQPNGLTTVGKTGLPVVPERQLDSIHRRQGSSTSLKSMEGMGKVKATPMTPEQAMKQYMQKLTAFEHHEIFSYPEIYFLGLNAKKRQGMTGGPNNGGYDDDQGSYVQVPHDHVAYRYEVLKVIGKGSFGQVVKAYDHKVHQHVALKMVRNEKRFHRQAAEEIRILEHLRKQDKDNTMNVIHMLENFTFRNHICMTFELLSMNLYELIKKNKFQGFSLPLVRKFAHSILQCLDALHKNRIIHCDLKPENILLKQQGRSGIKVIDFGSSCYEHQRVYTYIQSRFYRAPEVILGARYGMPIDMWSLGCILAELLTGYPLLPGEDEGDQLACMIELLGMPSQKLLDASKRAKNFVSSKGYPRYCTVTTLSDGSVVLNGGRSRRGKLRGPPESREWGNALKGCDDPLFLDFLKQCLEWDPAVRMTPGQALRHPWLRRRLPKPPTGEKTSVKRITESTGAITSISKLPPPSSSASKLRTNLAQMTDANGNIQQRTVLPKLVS
The test can be described thus: Inhibition of human recombinant DYRK2 at 500 nM in presence of ATP by radiometric assay relative to control.

The target in test [6] is Serine/threonine-protein kinase PLK3 (Homo sapiens) (UniProt Q9H4B4). The test can be described thus: Inhibition of human recombinant PLK3 at 500 nM related to control ULK1.
Serine/threonine-protein kinase PLK3 (Homo sapiens), sequence (Q9H4B4 whole entry, looked up): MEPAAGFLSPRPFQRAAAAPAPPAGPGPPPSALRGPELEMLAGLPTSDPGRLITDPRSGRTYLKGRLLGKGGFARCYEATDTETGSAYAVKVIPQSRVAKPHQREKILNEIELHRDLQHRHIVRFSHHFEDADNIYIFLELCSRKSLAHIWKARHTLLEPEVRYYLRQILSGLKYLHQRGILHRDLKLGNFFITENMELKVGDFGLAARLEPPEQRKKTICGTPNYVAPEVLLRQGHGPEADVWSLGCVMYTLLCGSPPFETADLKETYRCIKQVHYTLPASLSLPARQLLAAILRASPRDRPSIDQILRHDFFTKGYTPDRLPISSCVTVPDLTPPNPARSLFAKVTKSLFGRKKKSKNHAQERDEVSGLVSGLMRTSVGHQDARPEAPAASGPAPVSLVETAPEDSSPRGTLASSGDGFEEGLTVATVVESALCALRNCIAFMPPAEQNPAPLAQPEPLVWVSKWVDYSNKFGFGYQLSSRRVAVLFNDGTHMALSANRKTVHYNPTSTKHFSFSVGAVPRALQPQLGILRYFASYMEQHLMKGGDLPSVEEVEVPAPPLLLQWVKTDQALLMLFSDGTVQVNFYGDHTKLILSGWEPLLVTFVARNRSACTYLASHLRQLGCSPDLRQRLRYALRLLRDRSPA
The target in test [7] is Calcium/calmodulin-dependent protein kinase kinase 2 (Homo sapiens) (UniProt Q96RR4). The test can be described thus: Inhibition of human recombinant CaMKK2 at 500 nM related to control ULK1.
For test [8], the target named is Serine/threonine-protein kinase 33 (Homo sapiens) (UniProt Q9BYT3). The test can be described thus: Inhibition of human recombinant STK33 at 500 nM related to control ULK1.
Serine/threonine-protein kinase 33 (Homo sapiens), sequence (Q9BYT3 whole entry, looked up): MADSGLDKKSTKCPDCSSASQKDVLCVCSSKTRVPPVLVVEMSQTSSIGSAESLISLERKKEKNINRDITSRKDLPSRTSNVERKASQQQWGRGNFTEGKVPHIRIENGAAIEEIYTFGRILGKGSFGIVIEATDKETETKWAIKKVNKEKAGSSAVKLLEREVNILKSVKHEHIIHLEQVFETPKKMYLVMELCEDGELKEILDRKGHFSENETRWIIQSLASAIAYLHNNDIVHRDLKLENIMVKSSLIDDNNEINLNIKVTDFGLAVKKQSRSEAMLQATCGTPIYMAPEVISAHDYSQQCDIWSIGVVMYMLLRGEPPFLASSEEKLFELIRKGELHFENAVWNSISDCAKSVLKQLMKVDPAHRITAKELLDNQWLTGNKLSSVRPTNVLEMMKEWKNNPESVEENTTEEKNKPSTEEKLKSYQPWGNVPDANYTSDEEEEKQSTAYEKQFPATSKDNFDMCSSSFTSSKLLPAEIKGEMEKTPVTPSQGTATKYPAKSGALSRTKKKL
Test [9] addresses Serine/threonine-protein kinase NIM1 (Homo sapiens) (UniProt Q8IY84). The test can be described thus: Inhibition of human recombinant NIM1 at 500 nM in presence of ATP by radiometric assay relative to control.
In test [10] the target is Activin receptor type-1-like (Homo sapiens) (UniProt P37023). Nature of the test: Inhibition of human recombinant ALK1 at 15 nM related to control ULK1. Put shortly: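 Panel of 327 recombinant human kinases, each assayed in vitro by radiometric activity assay in duplicate at a single inhibitor concentration per compound, chosen with reference to its ULK1 inhibition. Activity remaining was expressed as percent of vehicle control, and percent inhibition was calculated as 100 minus percent activity remaining.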
Activin receptor type-1-like (Homo sapiens), sequence (P37023 whole entry): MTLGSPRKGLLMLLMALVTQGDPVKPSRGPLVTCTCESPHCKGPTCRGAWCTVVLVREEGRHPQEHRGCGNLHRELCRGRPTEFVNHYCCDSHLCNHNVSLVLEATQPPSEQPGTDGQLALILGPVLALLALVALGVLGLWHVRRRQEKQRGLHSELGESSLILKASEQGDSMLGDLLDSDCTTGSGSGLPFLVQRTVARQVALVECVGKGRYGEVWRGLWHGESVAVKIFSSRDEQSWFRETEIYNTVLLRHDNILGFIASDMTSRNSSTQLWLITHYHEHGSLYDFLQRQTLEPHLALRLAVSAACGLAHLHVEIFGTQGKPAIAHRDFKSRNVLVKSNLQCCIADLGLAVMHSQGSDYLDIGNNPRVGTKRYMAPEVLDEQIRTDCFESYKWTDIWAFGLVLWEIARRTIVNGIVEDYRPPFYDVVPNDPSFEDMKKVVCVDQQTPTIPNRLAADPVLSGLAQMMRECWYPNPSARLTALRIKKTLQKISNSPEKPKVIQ

The target of test [11] is Cyclin-dependent kinase 5 (Homo sapiens) (UniProt Q00535). The test can be described thus: Inhibition of human recombinant CDK5 at 15 nM in presence of ATP by radiometric assay relative to control.
Cyclin-dependent kinase 5 (Homo sapiens), sequence (Q00535 whole entry, looked up): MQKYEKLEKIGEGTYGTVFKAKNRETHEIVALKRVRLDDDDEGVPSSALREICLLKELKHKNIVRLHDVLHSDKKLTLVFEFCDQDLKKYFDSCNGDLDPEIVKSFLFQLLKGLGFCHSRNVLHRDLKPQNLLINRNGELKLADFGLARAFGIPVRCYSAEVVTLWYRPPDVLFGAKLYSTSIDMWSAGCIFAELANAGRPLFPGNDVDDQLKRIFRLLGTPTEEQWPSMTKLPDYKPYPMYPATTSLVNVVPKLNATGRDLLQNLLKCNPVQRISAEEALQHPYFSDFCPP
The target in test [12] is Ephrin type-A receptor 5 (Homo sapiens) (UniProt P54756). The test can be described thus: Inhibition of human recombinant EphA5 at 15 nM in presence of ATP by radiometric assay relative to control.
Ephrin type-A receptor 5 (Homo sapiens), sequence (P54756 whole entry): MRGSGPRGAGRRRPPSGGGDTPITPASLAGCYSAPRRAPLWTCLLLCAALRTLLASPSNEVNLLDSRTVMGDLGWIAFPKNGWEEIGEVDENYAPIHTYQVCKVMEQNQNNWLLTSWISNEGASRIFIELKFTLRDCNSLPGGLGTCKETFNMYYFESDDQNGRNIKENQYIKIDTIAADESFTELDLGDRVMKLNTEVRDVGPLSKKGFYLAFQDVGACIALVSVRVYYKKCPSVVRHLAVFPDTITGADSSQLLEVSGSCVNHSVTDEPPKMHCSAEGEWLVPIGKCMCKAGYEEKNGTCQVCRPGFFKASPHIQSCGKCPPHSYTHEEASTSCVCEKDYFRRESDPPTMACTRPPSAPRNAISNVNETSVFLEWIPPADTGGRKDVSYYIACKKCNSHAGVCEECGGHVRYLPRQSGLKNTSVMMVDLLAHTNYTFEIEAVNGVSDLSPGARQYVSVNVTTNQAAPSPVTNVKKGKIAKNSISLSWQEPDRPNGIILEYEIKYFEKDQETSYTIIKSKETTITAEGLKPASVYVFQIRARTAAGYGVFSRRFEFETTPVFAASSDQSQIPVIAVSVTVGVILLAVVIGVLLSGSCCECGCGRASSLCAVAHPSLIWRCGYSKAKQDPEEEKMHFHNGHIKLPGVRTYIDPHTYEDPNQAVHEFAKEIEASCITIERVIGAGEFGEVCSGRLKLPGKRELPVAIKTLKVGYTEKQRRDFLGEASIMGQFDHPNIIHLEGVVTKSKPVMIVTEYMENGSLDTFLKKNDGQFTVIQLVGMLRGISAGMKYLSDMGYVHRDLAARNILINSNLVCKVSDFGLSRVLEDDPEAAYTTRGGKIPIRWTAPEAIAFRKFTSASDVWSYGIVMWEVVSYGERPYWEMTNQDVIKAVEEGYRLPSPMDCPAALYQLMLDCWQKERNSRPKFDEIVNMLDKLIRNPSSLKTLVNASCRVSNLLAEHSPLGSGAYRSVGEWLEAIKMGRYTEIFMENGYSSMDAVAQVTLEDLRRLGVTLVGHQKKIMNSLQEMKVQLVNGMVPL

Serine/threonine-protein kinase NIM1 (Homo sapiens), sequence (Q8IY84 whole entry): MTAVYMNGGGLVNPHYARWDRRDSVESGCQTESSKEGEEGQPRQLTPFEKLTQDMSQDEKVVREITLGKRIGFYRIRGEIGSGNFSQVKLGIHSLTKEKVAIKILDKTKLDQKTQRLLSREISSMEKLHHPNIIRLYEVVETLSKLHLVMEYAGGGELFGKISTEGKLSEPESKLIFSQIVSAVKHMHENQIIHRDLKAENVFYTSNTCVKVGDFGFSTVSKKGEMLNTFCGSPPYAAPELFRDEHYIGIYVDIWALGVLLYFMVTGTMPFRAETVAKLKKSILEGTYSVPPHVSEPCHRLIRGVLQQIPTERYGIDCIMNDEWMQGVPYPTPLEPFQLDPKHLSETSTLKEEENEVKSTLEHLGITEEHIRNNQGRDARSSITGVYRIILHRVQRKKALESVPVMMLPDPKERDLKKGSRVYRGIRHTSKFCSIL

The term inhibition denotes the share of the control response that was lost under treatment. Turning to `O=C(N[C@@H](C1CC1)C(F)(F)F)c1cc(-c2cnn3cc(-c4ccc(F)cc4)cnc23)cs1`, the values for the inhibition in test [1] and in test [2] were 0% and 6%, respectively.
Take `CNC(=O)c1ccccc1Oc1nc(Nc2cc(OC)c(OC)c(OC)c2)ncc1Br`: the fold change (FC) in [3] was 0.64; in test [6], 0; in test [7], 0.05; in test [8] it was 0.05. For the same compound, the inhibition in test [4], in test [5] and in [9] was 0% throughout.
For the compound `CC(C)[C@H](NC(=O)c1cc(-c2cnn3cc(-c4ccc(OCCN5CCCCC5)cc4)cnc23)cs1)C(F)(F)F`, the fold change (FC) in test [10] was 0.08. For the same compound, the inhibition was found to be 23% in test [11] and 0% in [12].

For the origin of these results see ChEMBL document CHEMBL5653631, “A Potent and Selective ULK1 Inhibitor Suppresses Autophagy and Sensitizes Cancer Cells to Nutrient Stress” (iScience, 2018).
